Experimental data: ChEMBL document CHEMBL3621160, “Pseudosaccharin amines as potent and selective KV1.5 blockers” (Bioorg Med Chem Lett, 2015)

Legend:
[1] = molecular target: Mu-type opioid receptor (Homo sapiens) (UniProt P35372); experiment: Inhibition of human mu opioid receptor at 10 uM relative to control
Outline: (§1)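 Screening panel of over 37 receptors and enzymes relevant to cardiovascular effects or toxicity. Each target was tested at a single concentration of 10 µM, with % activity reported.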

[2] = molecular target: Protein kinase C (PKC) (Rattus norvegicus) (UniProt P05696+P68403+P09216+P63319+P09215+Q64617+Q9WTQ0+P09217); experiment: Inhibition of rat PKC at 10 uM relative to control; outline: as §1
Rattus norvegicus [3] = species on record: Rattus norvegicus; experiment: Inhibition of rat sodium channel site 2 at 10 uM relative to control
Outline: (§2)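 Single-concentration screen at 10 µM across a panel of over 37 receptors and enzymes linked to cardiovascular effects or toxicity. Read-out is percent activity.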

[4] = molecular target: Glucocorticoid receptor (Rattus norvegicus) (UniProt P06536); experiment: Inhibition of rat glucocorticoid receptor at 10 uM relative to control; outline: as §1
Chain of Glucocorticoid receptor (Rattus norvegicus) (P06536 whole entry): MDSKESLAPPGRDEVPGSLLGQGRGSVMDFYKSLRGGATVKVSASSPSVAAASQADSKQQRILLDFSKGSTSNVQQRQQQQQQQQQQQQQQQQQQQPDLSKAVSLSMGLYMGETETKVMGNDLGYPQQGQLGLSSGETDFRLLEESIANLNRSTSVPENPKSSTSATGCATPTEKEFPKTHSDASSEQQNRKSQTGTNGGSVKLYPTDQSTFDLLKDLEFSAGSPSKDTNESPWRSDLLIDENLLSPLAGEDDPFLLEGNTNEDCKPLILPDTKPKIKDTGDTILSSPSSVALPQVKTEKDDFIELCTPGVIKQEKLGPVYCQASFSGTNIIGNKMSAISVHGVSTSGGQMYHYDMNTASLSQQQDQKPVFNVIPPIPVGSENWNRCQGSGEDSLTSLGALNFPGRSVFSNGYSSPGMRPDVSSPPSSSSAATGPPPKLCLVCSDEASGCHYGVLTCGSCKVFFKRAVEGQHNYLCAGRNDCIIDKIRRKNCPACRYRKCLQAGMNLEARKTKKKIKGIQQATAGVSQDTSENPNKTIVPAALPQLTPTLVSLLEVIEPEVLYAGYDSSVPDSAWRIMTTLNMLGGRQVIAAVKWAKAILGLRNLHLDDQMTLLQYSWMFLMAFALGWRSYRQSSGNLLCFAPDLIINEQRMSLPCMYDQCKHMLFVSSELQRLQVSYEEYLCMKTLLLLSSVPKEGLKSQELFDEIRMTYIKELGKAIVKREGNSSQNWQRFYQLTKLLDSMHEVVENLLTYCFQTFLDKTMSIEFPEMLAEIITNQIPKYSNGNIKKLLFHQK

[5] = molecular target: L-type calcium channel, benzothiazepine binding site (Rattus norvegicus, UniProt P22002+P27732+Q02485); experiment: Inhibition of rat L-type calcium channel benzothiazepine binding site at 10 uM relative to control; outline: as §1
Rattus norvegicus [6] = species on record: Rattus norvegicus; experiment: Inhibition of rat N-methyl D-aspartate receptor phencyclidine binding site at 10 uM relative to control; outline: as §2
[7] = molecular target: Adrenergic receptor alpha-2 (Rattus norvegicus) (UniProt P22086+P19328+P22909); experiment: Inhibition of rat alpha-2 adrenergic receptor at 10 uM relative to control; outline: as §1
[8] = molecular target: 5-hydroxytryptamine receptor 1B (Rattus norvegicus) (UniProt P28564); experiment: Inhibition of rat 5HT-1B receptor at 10 uM relative to control; outline: as §1
Chain of 5-hydroxytryptamine receptor 1B (Rattus norvegicus) (P28564 whole entry): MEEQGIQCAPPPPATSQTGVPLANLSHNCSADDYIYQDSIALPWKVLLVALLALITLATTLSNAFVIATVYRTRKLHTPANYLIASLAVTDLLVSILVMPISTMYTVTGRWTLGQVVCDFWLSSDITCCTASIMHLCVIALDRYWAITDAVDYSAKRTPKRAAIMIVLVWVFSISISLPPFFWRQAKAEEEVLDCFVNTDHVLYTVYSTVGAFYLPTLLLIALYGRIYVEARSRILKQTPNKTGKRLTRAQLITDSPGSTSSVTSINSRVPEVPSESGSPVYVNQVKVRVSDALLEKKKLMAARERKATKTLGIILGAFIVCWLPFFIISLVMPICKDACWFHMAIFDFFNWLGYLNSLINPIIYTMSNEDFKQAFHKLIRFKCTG

[9] = molecular target: Progesterone receptor (Homo sapiens) (UniProt P06401); experiment: Inhibition of human progesterone B receptor at 10 uM relative to control; outline: as §1
[10] = molecular target: Sodium-dependent dopamine transporter (Homo sapiens) (UniProt Q01959); experiment: Inhibition of human DAT at 10 uM relative to control; outline: as §1
Chain of Sodium-dependent dopamine transporter (Homo sapiens) (Q01959 whole entry): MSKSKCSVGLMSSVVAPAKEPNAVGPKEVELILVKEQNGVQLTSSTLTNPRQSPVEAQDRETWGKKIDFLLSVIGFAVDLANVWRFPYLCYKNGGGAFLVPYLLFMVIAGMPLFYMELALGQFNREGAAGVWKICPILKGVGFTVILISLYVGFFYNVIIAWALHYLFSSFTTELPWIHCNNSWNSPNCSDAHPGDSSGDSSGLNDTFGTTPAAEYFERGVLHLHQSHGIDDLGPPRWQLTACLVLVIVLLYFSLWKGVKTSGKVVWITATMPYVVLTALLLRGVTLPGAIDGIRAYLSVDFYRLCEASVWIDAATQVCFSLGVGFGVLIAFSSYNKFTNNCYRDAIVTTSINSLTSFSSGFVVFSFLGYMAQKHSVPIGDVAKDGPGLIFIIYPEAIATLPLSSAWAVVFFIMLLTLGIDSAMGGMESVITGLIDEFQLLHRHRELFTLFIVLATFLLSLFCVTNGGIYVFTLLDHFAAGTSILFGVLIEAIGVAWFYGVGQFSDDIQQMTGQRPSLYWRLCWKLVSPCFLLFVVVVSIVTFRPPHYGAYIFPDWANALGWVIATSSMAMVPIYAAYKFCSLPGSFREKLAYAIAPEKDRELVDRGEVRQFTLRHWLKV

MAO-B = MAO-B (Homo sapiens, UniProt P27338); experiment: Inhibition of human MAOB at 10 uM relative to control; outline: as §1
Chain of MAO-B (P27338 whole entry): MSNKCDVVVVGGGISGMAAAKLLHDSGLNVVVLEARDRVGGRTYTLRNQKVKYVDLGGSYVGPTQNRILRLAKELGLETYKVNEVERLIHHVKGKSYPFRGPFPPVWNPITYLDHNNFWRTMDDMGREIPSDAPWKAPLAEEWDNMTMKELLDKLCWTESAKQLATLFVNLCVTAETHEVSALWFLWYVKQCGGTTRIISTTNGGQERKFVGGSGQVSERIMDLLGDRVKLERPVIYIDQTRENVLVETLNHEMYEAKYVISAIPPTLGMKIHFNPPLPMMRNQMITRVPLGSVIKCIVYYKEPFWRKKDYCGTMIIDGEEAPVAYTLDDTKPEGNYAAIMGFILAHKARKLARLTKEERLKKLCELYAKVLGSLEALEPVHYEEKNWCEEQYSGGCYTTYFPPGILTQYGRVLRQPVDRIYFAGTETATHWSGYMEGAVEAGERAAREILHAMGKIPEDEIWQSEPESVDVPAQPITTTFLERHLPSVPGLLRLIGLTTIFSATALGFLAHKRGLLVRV

[11] = molecular target: Sodium-dependent noradrenaline transporter (Homo sapiens) (UniProt P23975); experiment: Inhibition of human NET at 10 uM relative to control; outline: as §1
[12] = molecular target: 5-hydroxytryptamine receptor 2B (Homo sapiens) (UniProt P41595); experiment: Inhibition of human 5HT-2B receptor at 10 uM relative to control; outline: as §1
Chain of 5-hydroxytryptamine receptor 2B (Homo sapiens) (P41595 whole entry): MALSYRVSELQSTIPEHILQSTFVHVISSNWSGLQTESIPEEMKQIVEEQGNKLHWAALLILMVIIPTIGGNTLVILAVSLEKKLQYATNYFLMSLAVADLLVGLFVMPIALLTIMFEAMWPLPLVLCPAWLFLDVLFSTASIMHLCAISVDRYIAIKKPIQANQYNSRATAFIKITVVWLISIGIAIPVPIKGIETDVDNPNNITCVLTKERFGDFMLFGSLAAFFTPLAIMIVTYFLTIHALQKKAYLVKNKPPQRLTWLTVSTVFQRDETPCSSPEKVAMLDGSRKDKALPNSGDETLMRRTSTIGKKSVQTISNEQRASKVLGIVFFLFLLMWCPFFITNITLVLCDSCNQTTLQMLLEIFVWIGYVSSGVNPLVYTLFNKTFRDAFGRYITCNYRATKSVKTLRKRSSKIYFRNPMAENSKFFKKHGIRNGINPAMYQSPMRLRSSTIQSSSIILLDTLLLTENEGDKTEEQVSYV

[13] = molecular target: Adrenergic receptor alpha-1 (Rattus norvegicus) (UniProt P15823+P23944+P43140); experiment: Inhibition of rat alpha-1 adrenergic receptor at 10 uM relative to control; outline: as §1
[14] = molecular target: Phosphodiesterase 3 (Homo sapiens) (UniProt Q14432+Q13370); experiment: Inhibition of human PDE3 at 10 uM relative to control; assay type: protein assay
[15] = Metabolic stability in human liver microsomes assessed as compound remaining at 3 uM after 10 mins; assay type: ADME; conditions: read-out: Stability
Outline: (§3)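 Parent compound at 3 µM was incubated 10 min in human, rat or mouse liver microsomes with appropriate co-factors. Read-out is percent of parent remaining.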

[16] = Metabolic stability in rat liver microsomes assessed as compound remaining at 3 uM after 10 mins; assay type: ADME; conditions: read-out: Stability; outline: as §3
Homo sapiens = species on record: Homo sapiens; experiment: Inhibition of calcium channel (unknown origin) at 10 uM relative to control
Outline: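 Calcium (ICa) and sodium (INa) currents were measured as percent inhibition at a single concentration of 10 µM. Values are means of 2-4 experiments.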

hERG (KCNH2) = hERG (KCNH2) (Homo sapiens, UniProt Q12809); experiment: Inhibition of human ERG at 10 uM relative to control; outline: as §1
[17] = Cmax in rat at 2 mg/kg administered as intra-arterial infusion for 10 mins and 5 mg/kg, po; assay type: ADME, organism-based; design: route oral; conditions: in vivo
Outline: (§4)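 Rats (3 per compound) received intra-arterial infusion over 10 min or oral gavage. Vehicle for both routes was 40% PEG 400, 40% water and 20% ethanol. Values are means of 3 animals.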

[18] = AUC in rat at 5 mg/kg, po; assay type: ADME, organism-based; conditions: in vivo; outline: as §4
[19] = Half life in rat at 2 mg/kg administered as intra-arterial infusion for 10 mins and 5 mg/kg, po; assay type: ADME, organism-based; conditions: in vivo; outline: as §4
[20] = Volume of distribution at steady state in rat at 2 mg/kg administered as intra-arterial infusion for 10 mins and 5 mg/kg, po; assay type: ADME, organism-based; conditions: in vivo, read-out: Vdss
Outline: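 Rat PK: 2.0 mg/kg by intra-arterial infusion over 10 min and 5.0 mg/kg by oral gavage, vehicle 40% PEG 400, 40% water, 20% ethanol for both routes; Vss from 3 animals, reported as mean.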

Rattus norvegicus [21] = experiment: Induction of QT interval prolongation in rat at 3 mg/kg, iv administered as infusion for 5 mins by ECG analysis; assay type: functional
Outline: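 Rats were dosed at 3 mg/Kg. Block of IKur was read as the percent change in the ECG QT interval; mean blood pressure and plasma concentration were recorded alongside. Values are means of 2-4 experiments.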

Rattus norvegicus [22] = experiment: Toxicity in rat assessed as increase in blood pressure at 3 mg/kg, iv administered as infusion for 5 mins; assay type: organism-based; conditions: in vivo
Outline: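 Rats were dosed at 3 mg/Kg. QT interval on ECG, mean blood pressure (% change) and plasma concentration were measured. Values are means of 2-4 experiments.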

Oryctolagus cuniculus [23] = species on record: Oryctolagus cuniculus; experiment: Induction of […] effective refractory period prolongation in rabbit; assay type: functional
Outline: (§5)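 Rabbits were dosed at 0.3, 1.0 and 3.0 mg/Kg. Effective refractory period was measured in atrium and ventricle, and blood pressure was recorded. The plasma concentration giving 20% atrial ERP prolongation (EC20) was calculated.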

Oryctolagus cuniculus [24] = species on record: Oryctolagus cuniculus; experiment: Toxicity in rabbit assessed as effect on ventricular effective refractory period; assay type: organism-based, Cardiac ventricle; conditions: in vivo; outline: as §5
Oryctolagus cuniculus [25] = experiment: Toxicity in rabbit assessed as increase in blood pressure at 0.3 to 3 mg/kg; assay type: organism-based; conditions: in vivo; outline: as §5
[26] = Cmax in rabbit at 0.3 to 3 mg/kg; assay type: ADME, organism-based, Oryctolagus cuniculus; conditions: in vivo; outline: as §5
MAO-A = MAO-A (Homo sapiens, UniProt P21397); experiment: Inhibition of human MAOA at 10 uM relative to control; outline: as §1
[27] = molecular target: Somatostatin receptor type 2 (Homo sapiens) (UniProt P30874); experiment: Inhibition of human SS2 receptor at 10 uM relative to control; outline: as §1
[28] = molecular target: Adrenergic receptor beta (Rattus norvegicus) (UniProt P18090+P10608+P26255); experiment: Inhibition of rat beta adrenergic receptor at 10 uM relative to control; outline: as §1
[29] = molecular target: 5-hydroxytryptamine receptor 4 (Cavia porcellus) (UniProt O70528); experiment: Inhibition of guinea pig 5-HT4 receptor at 10 uM relative to control; outline: as §1
Chain of 5-hydroxytryptamine receptor 4 (Cavia porcellus) (O70528 whole entry): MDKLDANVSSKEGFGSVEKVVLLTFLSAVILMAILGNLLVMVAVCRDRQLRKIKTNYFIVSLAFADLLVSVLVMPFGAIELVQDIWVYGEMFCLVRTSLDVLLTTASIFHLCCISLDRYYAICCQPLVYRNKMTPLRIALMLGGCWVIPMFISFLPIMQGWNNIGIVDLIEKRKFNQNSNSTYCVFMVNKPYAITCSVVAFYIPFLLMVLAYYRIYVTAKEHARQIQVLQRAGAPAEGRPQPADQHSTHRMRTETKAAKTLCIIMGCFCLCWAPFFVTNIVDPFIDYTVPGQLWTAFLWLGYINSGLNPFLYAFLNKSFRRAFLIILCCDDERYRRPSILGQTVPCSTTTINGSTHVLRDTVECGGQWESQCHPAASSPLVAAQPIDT

[30] = molecular target: Sodium-dependent serotonin transporter (Homo sapiens) (UniProt P31645); experiment: Inhibition of human SERT at 10 uM relative to control; outline: as §1
Chain of Sodium-dependent serotonin transporter (Homo sapiens) (P31645 whole entry, looked up): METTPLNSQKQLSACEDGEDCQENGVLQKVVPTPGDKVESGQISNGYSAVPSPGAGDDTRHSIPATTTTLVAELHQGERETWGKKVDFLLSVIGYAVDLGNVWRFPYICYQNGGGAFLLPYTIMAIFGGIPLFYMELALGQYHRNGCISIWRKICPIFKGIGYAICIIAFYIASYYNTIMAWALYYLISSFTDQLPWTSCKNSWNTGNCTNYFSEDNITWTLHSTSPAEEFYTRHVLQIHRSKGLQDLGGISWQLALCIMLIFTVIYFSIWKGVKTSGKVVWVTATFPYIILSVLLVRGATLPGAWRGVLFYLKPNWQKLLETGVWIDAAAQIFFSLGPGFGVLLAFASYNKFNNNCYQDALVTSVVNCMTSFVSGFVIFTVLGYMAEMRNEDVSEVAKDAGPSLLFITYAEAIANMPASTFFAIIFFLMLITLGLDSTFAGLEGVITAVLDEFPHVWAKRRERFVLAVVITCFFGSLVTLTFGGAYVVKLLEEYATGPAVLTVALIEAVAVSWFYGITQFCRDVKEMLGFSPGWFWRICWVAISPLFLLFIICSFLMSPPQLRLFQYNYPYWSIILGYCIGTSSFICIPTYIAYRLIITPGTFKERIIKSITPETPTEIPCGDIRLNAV

[31] = molecular target: Adenosine receptor A2a (Homo sapiens) (UniProt P29274); experiment: Inhibition of human adenosine A2A receptor at 10 uM relative to control; outline: as §1
Chain of Adenosine receptor A2a (Homo sapiens) (P29274 whole entry): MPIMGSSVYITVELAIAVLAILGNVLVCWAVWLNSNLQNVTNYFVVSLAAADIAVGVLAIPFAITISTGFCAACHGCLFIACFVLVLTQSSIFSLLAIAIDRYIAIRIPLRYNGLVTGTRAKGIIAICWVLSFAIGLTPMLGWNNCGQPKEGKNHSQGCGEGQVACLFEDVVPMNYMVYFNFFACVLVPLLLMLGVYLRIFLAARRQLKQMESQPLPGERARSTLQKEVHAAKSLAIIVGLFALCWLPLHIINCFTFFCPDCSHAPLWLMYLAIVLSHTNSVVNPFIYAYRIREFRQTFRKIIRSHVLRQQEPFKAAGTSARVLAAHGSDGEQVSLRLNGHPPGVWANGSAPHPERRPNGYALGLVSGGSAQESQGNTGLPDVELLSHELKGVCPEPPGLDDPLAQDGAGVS

Rattus norvegicus [32] = species on record: Rattus norvegicus; experiment: Inhibition of rat GABAA central-type benzodiazepine receptor at 10 uM relative to control; outline: as §2
[33] = molecular target: Phosphodiesterase 4 (Homo sapiens) (UniProt P27815+Q08499+Q07343+Q08493); experiment: Inhibition of human PDE4 at 10 uM relative to control; assay type: protein assay; outline: as §1

Chain of Mu-type opioid receptor (Homo sapiens) (P35372 whole entry): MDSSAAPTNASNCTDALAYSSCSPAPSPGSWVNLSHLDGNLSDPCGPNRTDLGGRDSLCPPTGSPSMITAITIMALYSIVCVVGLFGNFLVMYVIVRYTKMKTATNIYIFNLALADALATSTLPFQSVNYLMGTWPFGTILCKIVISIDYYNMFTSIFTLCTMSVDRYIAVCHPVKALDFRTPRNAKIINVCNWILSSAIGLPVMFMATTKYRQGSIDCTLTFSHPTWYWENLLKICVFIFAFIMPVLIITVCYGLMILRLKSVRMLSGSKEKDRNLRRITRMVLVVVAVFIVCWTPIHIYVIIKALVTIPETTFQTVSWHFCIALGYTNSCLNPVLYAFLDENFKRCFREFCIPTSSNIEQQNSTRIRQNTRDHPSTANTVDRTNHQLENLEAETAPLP

## COc1cccc2c1C(NC[C@]1(c3ccccc3)CC[C@H](NC(=O)OC(C)C)CC1)=NS2(=O)=O
[1]
  inhibition: 31%
[2]
  inhibition: 29%
Rattus norvegicus [3]
  inhibition: 30%
[4]
  inhibition: 17%
[5]
  inhibition at 10 µM: 15%
Rattus norvegicus [6]
  inhibition: 2%
[7]
  inhibition: -2%
[8]
  inhibition: 23%
[9]
  inhibition: 10%
[10]
  inhibition: 37%
MAO-B
  inhibition at 10 µM: 9%
[11]
  inhibition: 6%
[12]
  inhibition: 27%
[13]
  inhibition: -6%
[14]
  inhibition: 15%
[15]
  remaining at 10 min, 3 µM: 85%
[16]
  remaining at 10 min, 3 µM: 29%
Homo sapiens
  inhibition: 41%
hERG (KCNH2)
  inhibition at 10 µM: 68%
[17]
  Cmax: 0.93 µM
[18]
  AUC: 1.8 µM·h
[19]
  half-life: 0.9 h
[20]
  Vd: 0.3 L/kg
Rattus norvegicus [21]
  Activity: 68%
Rattus norvegicus [22]
  Activity: 44%
Oryctolagus cuniculus [23]
  EC20: <700 nM
Oryctolagus cuniculus [24]
  Activity: Non-toxic
Oryctolagus cuniculus [25]
  Activity: 17%
[26]
  Cmax: 4.7 µM
MAO-A
  inhibition at 10 µM: 10%
[27]
  inhibition: 6%
[28]
  inhibition: 0%
[29]
  inhibition: 25%
[30]
  inhibition: -6%
[31]
  inhibition: 23%
Rattus norvegicus [32]
  inhibition: 2%
[33]
  inhibition: 25%

## COc1cccc2c1C(NC[C@]1(c3ccccc3)CC[C@H](O)CC1)=NS2(=O)=O
[1]
  inhibition: 0%
[2]
  inhibition: 9%
Rattus norvegicus [3]
  inhibition: 9%
[4]
  inhibition: 14%
[5]
  inhibition at 10 µM: 0%
Rattus norvegicus [6]
  inhibition: -6%
[7]
  inhibition: -6%
[8]
  inhibition: 42%
[9]
  inhibition: 6%
[10]
  inhibition: 18%
MAO-B
  inhibition at 10 µM: 3%
[11]
  inhibition: 8%
[12]
  inhibition: 2%
[13]
  inhibition: 13%
[14]
  inhibition: 53%
[15]
  remaining at 10 min, 3 µM: 90%
[16]
  remaining at 10 min, 3 µM: 68%
Homo sapiens
  inhibition: 14%
hERG (KCNH2)
  inhibition at 10 µM: 54%
[17]
  Cmax: 1.7 µM
[18]
  AUC: 2.7 µM·h
[19]
  half-life: 5.1 h
[20]
  Vd: 3.2 L/kg
Rattus norvegicus [21]
  Activity: 66%
Rattus norvegicus [22]
  Activity: 13%
Oryctolagus cuniculus [23]
  EC20: 600 nM
Oryctolagus cuniculus [24]
  Activity: Non-toxic
Oryctolagus cuniculus [25]
  Activity: 19%
[26]
  Cmax: 6.1 µM
MAO-A
  inhibition at 10 µM: 3%
[27]
  inhibition: 4%
[28]
  inhibition: -4%
[29]
  inhibition: 5%
[30]
  inhibition: 10%
[31]
  inhibition: -5%
Rattus norvegicus [32]
  inhibition: 29%
[33]
  inhibition: 26%
